The structures appear in SMILES notation.

Series [1] concerns the target T1, Renin (Homo sapiens, UniProt P00797).
T1 sequence (P00797 whole entry): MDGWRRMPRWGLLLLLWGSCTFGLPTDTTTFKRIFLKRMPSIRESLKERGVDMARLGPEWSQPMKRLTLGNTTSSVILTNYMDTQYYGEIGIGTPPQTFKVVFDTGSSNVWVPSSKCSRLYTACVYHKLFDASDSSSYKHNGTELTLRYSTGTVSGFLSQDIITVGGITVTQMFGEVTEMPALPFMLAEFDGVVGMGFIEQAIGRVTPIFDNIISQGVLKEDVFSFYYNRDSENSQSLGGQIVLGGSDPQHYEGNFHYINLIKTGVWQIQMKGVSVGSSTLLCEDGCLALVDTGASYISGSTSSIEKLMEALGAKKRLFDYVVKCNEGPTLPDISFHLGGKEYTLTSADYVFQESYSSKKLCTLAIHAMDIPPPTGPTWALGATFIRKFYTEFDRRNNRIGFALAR
The experiment in a line: Inhibition of human rennin in buffer assessed as accumulation of angiotensin 1 using human tetradecapeptide by immunoassay.

Series [2] addresses T1, Renin. Briefly: Inhibition of human rennin in human plasma assessed as accumulation of angiotensin 1 using human tetradecapeptide by immunoassay. The class given is cell-free.
The nature of series [3]: Dissociation constant, pKa of the compound. It counts as physicochemical. The procedure, abridged:
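pKa of the template's secondary amine, measured experimentally. Compounds poorly soluble in water in their neutral form were measured in solvent mixtures, so their values could only be estimated.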

Series [4] is described as follows: Oral bioavailability in Wistar rat at 10 mg/kg. The class given is ADME, organism-based. The conditions noted are these: in vivo.
The target in the next series is Cytochrome P450 3A4 (Homo sapiens, UniProt P08684). The experiment in a line: Inhibition of CYP3A4. The class given is ADME.
Chain of Cytochrome P450 3A4 (P08684 whole entry): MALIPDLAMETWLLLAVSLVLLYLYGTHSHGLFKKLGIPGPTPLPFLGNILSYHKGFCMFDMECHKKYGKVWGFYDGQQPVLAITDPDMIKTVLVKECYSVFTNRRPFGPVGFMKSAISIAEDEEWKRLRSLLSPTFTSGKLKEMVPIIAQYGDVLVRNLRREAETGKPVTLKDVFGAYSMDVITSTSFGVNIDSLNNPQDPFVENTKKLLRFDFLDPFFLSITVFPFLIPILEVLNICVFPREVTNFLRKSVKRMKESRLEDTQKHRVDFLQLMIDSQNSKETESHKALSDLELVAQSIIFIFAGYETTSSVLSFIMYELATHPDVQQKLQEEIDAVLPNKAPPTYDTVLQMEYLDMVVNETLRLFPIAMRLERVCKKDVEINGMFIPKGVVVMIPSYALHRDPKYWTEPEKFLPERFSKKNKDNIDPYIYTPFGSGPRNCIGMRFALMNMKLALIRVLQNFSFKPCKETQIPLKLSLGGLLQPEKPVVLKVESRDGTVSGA

A word on the IC50: it is the point on the concentration scale where inhibition reaches its midpoint. As usually defined, the pKa is the pH at which an ionisable group is half protonated. As to `O=C(C1=C(c2ccc(CCCOc3c(F)ccc(F)c3Cl)cc2)C[C@H]2CNC[C@H]1N2)N(Cc1cccc(Cl)c1Cl)C1CC1`, the figures for the IC50 at Renin [1] and at Renin [2] were 0.4 nM and 36 nM, respectively. The pKa in series [3] amounted to 8.2.

In the case of `O=C(C1=C(c2ccc(CCCOc3c(F)ccc(F)c3Cl)cc2)C[C@H]2COC[C@H]1N2)N(Cc1cccc(Cl)c1Cl)C1CC1`, the IC50 at Renin [1] is 0.68 nM; on Renin [2] it was 55 nM. In addition, the pKa in series [3] was 6.5.

Take `O=C(C1=C(c2ccc(CCCOc3c(F)ccc(F)c3Cl)cc2)C[C@H]2CCC[C@H]1N2)N(Cc1cccc(Cl)c1Cl)C1CC1`: the IC50 at Renin [1] turned out to be 1.1 nM; on Renin [2] it was 113 nM.

As for `O=C(C1=C(c2ccc(CCCOc3c(F)ccc(F)c3Cl)cc2)C[C@H]2CS(=O)(=O)C[C@H]1N2)N(Cc1cccc(Cl)c1Cl)C1CC1`, the IC50 on Renin [1] is 6.4 nM.

One may read the bioavailability as dose-corrected exposure relative to a reference, in per cent. Lower therefore signals poor availability. `COc1cccc(CN(C(=O)C2=C(c3ccc(CCCOc4c(F)ccc(F)c4Cl)cc3)C(C)(C)CNC2)C2CC2)c1C`: the values for the IC50 at Renin [1] and on Renin [2] were 170 nM and 7400 nM, respectively. Moreover, the bioavailability in series [4] is 10%.

In the case of `COc1cccc(CN(C(=O)C2=C(c3ccc(CCCOc4c(F)ccc(F)c4Cl)cc3)C[C@H]3C[S+]([O-])C[C@H]2N3)C2CC2)c1C` (some centres undefined), the IC50 at Renin [1] stood at 64 nM.

`COc1cccc(CN(C(=O)C2=C(c3ccc(CCCOc4c(F)ccc(F)c4Cl)cc3)C3(CC3)CNC2)C2CC2)c1C`: the IC50 at Renin [1] turned out to be 210 nM; on Renin [2], 7400 nM. The compound further gave a bioavailability in series [4] of 10%.

`O=C(C1=C(c2ccc(CCCOc3c(F)ccc(F)c3Cl)cc2)C[C@H]2CC[C@H]1N2)N(Cc1cccc(Cl)c1Cl)C1CC1`: the IC50 on Renin [1] stood at 0.55 nM; on Renin [2], 47 nM; against Cytochrome P450 3A4, 1900 nM.

For the compound `O=C(C1=C(c2ccc(CCCOc3c(F)ccc(F)c3Cl)cc2)C2(CC2)CNC1)N(Cc1cccc(Cl)c1Cl)C1CC1`, the IC50 at Renin [1] amounted to 34 nM; on Renin [2], 4000 nM. In series [4], this compound registered a bioavailability of 10%.

Turning to `CC1(C)CNCC(C(=O)N(Cc2cccc(Cl)c2Cl)C2CC2)=C1c1ccc(CCCOc2c(F)ccc(F)c2Cl)cc1`, the IC50 was 31 nM at Renin [1] and 2000 nM at Renin [2]. This compound also registered a bioavailability in series [4] of 10%.

For `COc1cccc(CN(C(=O)C2=C(c3ccc(CCCOc4c(F)ccc(F)c4Cl)cc3)C[C@H]3CNC[C@H]2N3)C2CC2)c1C`, the IC50 on Renin [1] stood at 1.37 nM; at Renin [2], 54 nM. In addition, the pKa in series [3] came out at 3.6.

As for `COc1cccc(CN(C(=O)C2=C(c3ccc(CCCOc4c(F)ccc(F)c4Cl)cc3)C[C@H]3CCC[C@H]2N3)C2CC2)c1C`, the IC50 amounted to 0.92 nM on Renin [1] and 101 nM at Renin [2].

Turning to `O=C(C1=C(c2ccc(CCCOc3c(F)ccc(F)c3Cl)cc2)C(F)(F)CNC1)N(Cc1cccc(Cl)c1Cl)C1CC1`, the IC50 on Renin [1] amounted to 800 nM. The same compound had a bioavailability in series [4] of 10%.

Regarding `COc1cccc(CN(C(=O)C2=C(c3ccc(CCCOc4c(F)ccc(F)c4Cl)cc3)C[C@H]3COC[C@H]2N3)C2CC2)c1C`, the IC50 on Renin [1] is 0.49 nM; at Renin [2] it was 42 nM; against Cytochrome P450 3A4, 1000 nM. Further, the pKa in series [3] amounted to 6.5.

As for `COc1cccc(CN(C(=O)C2=C(c3ccc(CCCOc4c(F)ccc(F)c4Cl)cc3)C[C@H]3CC[C@H]2N3)C2CC2)c1C`, the figures for the 50% inhibitory concentration (IC50) on Renin [1] and on Renin [2] were 0.74 nM and 43 nM, respectively.

`COc1cccc(CN(C(=O)C2=C(c3ccc(CCCOc4c(F)ccc(F)c4Cl)cc3)CCNC2)C2CC2)c1C`: the IC50 on Renin [1] stood at 2 nM; at Renin [2], 87 nM. The compound also yielded a bioavailability in series [4] of 10%.

For `COc1cccc(CN(C(=O)C2=C(c3ccc(CCCOc4c(F)ccc(F)c4Cl)cc3)C(F)(F)CNC2)C2CC2)c1C`, the IC50 at Renin [1] was 330 nM. For the same compound, the bioavailability in series [4] was 10%.

`Cc1cc(Cl)c(OCCOc2ccc(C3=C(C(=O)N(Cc4cccc(Cl)c4Cl)C4CC4)CNCC3)cc2)c(Cl)c1` came in with a bioavailability in series [4] of 10%.

In the case of `O=C(C1=C(c2ccc(CCCOc3c(F)ccc(F)c3Cl)cc2)CCNC1)N(Cc1cccc(Cl)c1Cl)C1CC1`, the IC50 on Renin [1] was determined as 1.2 nM; on Renin [2] it was 53 nM; at Cytochrome P450 3A4, 1300 nM. For the same compound, in series [4], the bioavailability came out at 10%.

In turn, `O=C(C1=C(c2ccc(CCCOc3cc(F)ccc3Br)cc2)CCNC1)N(Cc1ccccc1Cl)C1CC1` registered a bioavailability in series [4] of 10%.

The record behind these values is ChEMBL document CHEMBL1154384, “New classes of potent and bioavailable human renin inhibitors” (Bioorg Med Chem Lett, 2009).
